According to ChEMBL document CHEMBL1124235, “3-Phenoxypyridine 1-oxides as anticonvulsant agents” (1988):
Calls of active or inactive are those of the source. The calls are words filed in the database; no cut-off is given here.

Assays:
Mus musculus [1] = assay: Dose required to protect Mice against tonic extension produced by maximal electroshock (MES) at 30 min post administration; format: functional; conditions: 0.5 h, read-out: MED
How it was run: (§1)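 Male Swiss-Webster mice (25–32 g), with food and water before testing, were dosed ip, the compound being in water or suspended in 0.29% Methocel. Doses were counted as free base, at levels of 10, 30, 100, 300 or >300 mg/kg, with n = 5. At 30 min, 90 mA, 1 ms monophasic pulses at 100 Hz were given through ear clips for 0.2 s. Value is the lowest dose protecting ≥2 mice from tonic hind-limb extension.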

Mus musculus [2] = assay: Dose at which mouse exhibited ataxia using the inverted screen procedure at 30 min post administration; format: functional
How it was run: (§2)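 Mice (n = 5 per dose) were scored 30 min after dosing at levels of 10, 30, 100, 300 or >300 mg/kg. They were placed on an inverted wire-mesh square, and impaired mice fall off.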

Mus musculus [3] = assay: Increase in spontaneous locomotion activity after intraperitoneal administration in mice at 10 mg/kg; no change; format: functional, organism-based; parameters: dose 10 mg/kg
How it was run: (§3)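 After ip injection, spontaneous locomotor activity was recorded automatically over a 1-h period beginning 20 min after dosing, with nine or more mice per dose group. Values are percent change from saline-treated mice.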

Mus musculus [4] = assay: Number of mice falling from an inverted wire mesh during a 1-min test period 20 min after ip administration at given dose in ataxia (inverted screen test) at 20 mg/kg; - denotes 'no animals fell'; format: functional, organism-based; parameters: dose 20 mg/kg
How it was run: (§4)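 Mice were dosed ip and placed on an inverted wire mesh 20 min after injection, for a 1-min test. The number of mice that fell per dose group was counted, and a dash means none fell.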

Mus musculus [5] = assay: Number of mice falling from an inverted wire mesh during a 1-min test period 20 min after ip administration at given dose in ataxia (inverted screen test) at 40 mg/kg; - denotes 'no animals fell'; format: functional, organism-based; parameters: dose 40 mg/kg; how it was run: as §4
Mus musculus [6] = assay: Number of mice falling from an inverted wire mesh during a 1-min test period 20 min after ip administration at given dose in ataxia (inverted screen test) at 10 mg/kg; - denotes 'no animals fell'; format: functional, organism-based; parameters: dose 10 mg/kg; how it was run: as §4
Mus musculus [7] = assay: Number of mice falling from an inverted wire mesh during a 1-min test period 20 min after ip administration at given dose in ataxia (inverted screen test) at 100 mg/kg; - denotes 'no animals fell'; format: functional, organism-based; parameters: dose 100 mg/kg; how it was run: as §4
Mus musculus [8] = assay: Increase in spontaneous locomotion activity after intraperitoneal administration in mice; 40 mg/kg; format: functional; how it was run: as §3
Mus musculus [9] = assay: Increase in spontaneous locomotion activity after intraperitoneal administration in mice; at 100 mg/kg; format: functional; how it was run: as §3
Mus musculus [10] = assay: Increase in spontaneous locomotion activity after intraperitoneal administration in mice at 20 mg/kg; format: functional; how it was run: as §3
Mus musculus [11] = assay: Number of mice falling from an inverted wire mesh during a 1-min test period 20 min after ip administration at a dose of 10 mg/Kg in ataxia (inverted screen test); - denotes 'no animals fell'; format: functional, organism-based; how it was run: as §4
Mus musculus [12] = assay: Number of mice falling from an inverted wire mesh during a 1-min test period 20 min after ip administration at a dose of 100 mg/Kg in ataxia (inverted screen test); - denotes 'no animals fell'; format: functional, organism-based; how it was run: as §4
Mus musculus [13] = assay: Number of mice falling from an inverted wire mesh during a 1-min test period 20 min after ip administration at a dose of 30 mg/Kg in ataxia (inverted screen test); - denotes 'no animals fell'; format: functional, organism-based; how it was run: as §4
Mus musculus [14] = assay: Increase in spontaneous locomotion activity after intraperitoneal administration in mice at a dose of 10 mg/Kg; format: functional; how it was run: as §3
Mus musculus [15] = assay: Increase in spontaneous locomotion activity after intraperitoneal administration in mice at a dose of 100 mg/Kg; format: functional; how it was run: as §3
Mus musculus [16] = assay: Increase in spontaneous locomotion activity after intraperitoneal administration in mice at a dose of 30 mg/Kg; format: functional; how it was run: as §3
Mus musculus [17] = assay: Number of mice falling from an inverted wire mesh during a 1-min test period 20 min after ip administration at a dose of 100 mg/Kg in ataxia (inverted screen test); 3/9; format: functional; how it was run: as §4
Mus musculus [18] = assay: Dose required to protect Mice against tonic extension produced by maximal electroshock (MES) at 30 min post administration.; format: functional; conditions: 0.5 h, read-out: MED; how it was run: as §1
Mus musculus [19] = assay: Dose at which mouse exhibited ataxia using the inverted screen procedure at 30 min post administration.; format: functional; how it was run: as §2
Mus musculus [20] = assay: Number of mice falling from an inverted wire mesh during a 1-min test period 20 min after ip administration at a dose of 30 mg/Kg in ataxia (inverted screen test); 1/9; format: functional; how it was run: as §4
Mus musculus [21] = assay: Number of mice falling from an inverted wire mesh during a 1-min test period 20 min after ip administration at a dose of 10 mg/Kg in ataxia (inverted screen test ); - denotes 'no animals fell'; format: functional, organism-based; how it was run: as §4
Mus musculus [22] = assay: Number of mice falling from an inverted wire mesh during a 1-min test period 20 min after ip administration at a dose of 20 mg/Kg in ataxia (inverted screen test); 1/12; format: functional; how it was run: as §4
Mus musculus [23] = assay: Number of mice falling from an inverted wire mesh during a 1-min test period 20 min after ip administration at a dose of 40 mg/Kg in ataxia (inverted screen test); 1/12; format: functional; how it was run: as §4
Mus musculus [24] = assay: Number of mice falling from an inverted wire mesh during a 1-min test period 20 min after ip administration at a dose of 60 mg/Kg in ataxia (inverted screen test); 6/12; format: functional; how it was run: as §4
Mus musculus [25] = assay: Increase in spontaneous locomotion activity after intraperitoneal administration in mice at a dose of 60 mg/kg; format: functional; how it was run: as §3
Mus musculus [26] = assay: Increase in spontaneous locomotion activity after intraperitoneal administration in mice at a dose of 20 mg/Kg; format: functional; how it was run: as §3
Mus musculus [27] = assay: Increase in spontaneous locomotion activity after intraperitoneal administration in mice at a dose of 40 mg/kg; format: functional; how it was run: as §3
Mus musculus [28] = assay: Increase in spontaneous locomotion activity after intraperitoneal administration in mice at a dose of 5 mg/Kg; format: functional; how it was run: as §3
Rattus norvegicus [29] = assay: Ataxia produced by […] in rat by po administration at 1 hr post dosing; format: functional
How it was run: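 Rats were dosed orally and checked 1.0 h afterwards. Ataxia was judged by visual (subjective) observation, not by rotarod. ED50 was calculated by probit analysis of quantal data from four dose groups of eight rats each, with 95% confidence intervals.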

Rattus norvegicus [30] = assay: Anticonvulsant activity by maximal electroshock test(MES) in rat by po administration at 1 hr postdosing; format: functional
Mus musculus [31] = assay: Ataxia produced by rotarod ataxia test (ROT) in mouse by ip administration at 0.5 hr post dosing
Mus musculus [32] = assay: Ataxia produced by rotarod ataxia test (ROT) in mouse by po administration at 0.5 hr post dosing
Mus musculus [33] = assay: Anticonvulsant activity by maximal electroshock test(MES) in mouse by ip administration at 0.5 hr postdosing
Mus musculus [34] = assay: Anticonvulsant activity by maximal electroshock test(MES) in mouse by po administration at 0.5 hr postdosing
Mus musculus [35] = assay: Number of mice falling from an inverted wire mesh during a 1-min test period 20 min after ip administration at a dose of 100 mg/Kg in ataxia (inverted screen test); 2/9; format: functional; how it was run: as §4

Cc1ccc(Oc2c[n+]([O-])ccc2C)cc1
minimal effective dose (Mus musculus [1]): 300 mg/kg | MAD (Mus musculus [2]): 300 mg/kg

O=S(=O)(O)O.c1ccc(Oc2cccnc2)cc1
Activity (Mus musculus [3]): inactive | Activity (Mus musculus [4]): Not toxic | Activity (Mus musculus [5]): Not toxic | Activity (Mus musculus [6]): Not toxic | Activity (Mus musculus [7]): Not toxic | Change (Mus musculus [8]): 53% | Change (Mus musculus [9]): 15% | Change (Mus musculus [10]): 28% | minimal effective dose (Mus musculus [1]): 100 mg/kg | MAD (Mus musculus [2]): 300 mg/kg

Cc1cc(Oc2ccccc2)c[n+]([O-])c1
Activity (Mus musculus [11]): Not toxic | Activity (Mus musculus [12]): Not toxic | Activity (Mus musculus [13]): Not toxic | Change (Mus musculus [14]): 87% | Change (Mus musculus [15]): 228% | Change (Mus musculus [16]): 186% | minimal effective dose (Mus musculus [1]): 100 mg/kg | MAD (Mus musculus [2]): 300 mg/kg

CC(C)(C)c1cc[n+]([O-])cc1Oc1ccccc1
minimal effective dose (Mus musculus [1]): 30 mg/kg | MAD (Mus musculus [2]): 100 mg/kg

Cc1cc[n+]([O-])cc1Oc1ccc(Cl)cc1
minimal effective dose (Mus musculus [1]): 100 mg/kg | MAD (Mus musculus [2]): 100 mg/kg

Cc1ccc(Oc2ccccc2)c[n+]1[O-]
Activity (Mus musculus [11]): Not toxic | Activity (Mus musculus [17]): 3 | Activity (Mus musculus [13]): Not toxic | Change (Mus musculus [14]): 32% | Change (Mus musculus [15]): 134% | Change (Mus musculus [16]): 96% | minimal effective dose (Mus musculus [18]): 100 mg/kg | MAD (Mus musculus [19]): 300 mg/kg

[O-][n+]1cccc(Oc2ccccc2)c1
Activity (Mus musculus [20]): 1 | Activity (Mus musculus [21]): Not toxic | Activity (Mus musculus [12]): Not toxic | Change (Mus musculus [14]): 19% | Change (Mus musculus [15]): 122% | Change (Mus musculus [16]): 45% | minimal effective dose (Mus musculus [1]): 100 mg/kg | MAD (Mus musculus [2]): 300 mg/kg

O=c1c2ccccc2oc2c[n+]([O-])ccc12
minimal effective dose (Mus musculus [1]): > 300 mg/kg | MAD (Mus musculus [2]): 300 mg/kg

O=Cc1cc[n+]([O-])cc1Oc1ccccc1
minimal effective dose (Mus musculus [1]): 300 mg/kg | MAD (Mus musculus [2]): >300 mg/kg

CCc1cc[n+]([O-])cc1Oc1ccccc1
minimal effective dose (Mus musculus [1]): 30 mg/kg | MAD (Mus musculus [2]): 100 mg/kg

[O-][n+]1ccc(C2CCCCC2)c(Oc2ccccc2)c1
minimal effective dose (Mus musculus [1]): > 300 mg/kg | MAD (Mus musculus [2]): 300 mg/kg

N#Cc1cc[n+]([O-])cc1Oc1ccccc1
minimal effective dose (Mus musculus [1]): 300 mg/kg | MAD (Mus musculus [2]): 300 mg/kg

COc1ccc(Oc2c[n+]([O-])ccc2C)cc1
minimal effective dose (Mus musculus [1]): 300 mg/kg | MAD (Mus musculus [2]): 300 mg/kg

[O-][n+]1ccc(CO)c(Oc2ccccc2)c1
minimal effective dose (Mus musculus [1]): 300 mg/kg | MAD (Mus musculus [2]): 30 mg/kg

O=C(O)c1cc[n+]([O-])cc1Oc1ccccc1
minimal effective dose (Mus musculus [1]): > 300 mg/kg | MAD (Mus musculus [2]): >300 mg/kg

OCc1ccncc1Oc1ccccc1
minimal effective dose (Mus musculus [1]): 300 mg/kg | MAD (Mus musculus [2]): 300 mg/kg

[O-][n+]1ccc(Cl)c(Oc2ccccc2)c1
minimal effective dose (Mus musculus [1]): > 300 mg/kg | MAD (Mus musculus [2]): 300 mg/kg

Cc1cc[n+]([O-])cc1Oc1ccccc1
Activity (Mus musculus [11]): Not toxic | Activity (Mus musculus [22]): 1 | Activity (Mus musculus [23]): 1 | Activity (Mus musculus [24]): 6 | Change (Mus musculus [25]): 63% | Change (Mus musculus [14]): 55% | Change (Mus musculus [26]): 75% | Change (Mus musculus [27]): 92% | Change (Mus musculus [28]): 12% | minimal effective dose (Mus musculus [1]): 30 mg/kg | MAD (Mus musculus [2]): 100 mg/kg | ED50 (Rattus norvegicus [29]): 75 mg/kg | ED50 (Rattus norvegicus [30]): 11 mg/kg | ED50 (Mus musculus [31]): 76 mg/kg | ED50 (Mus musculus [32]): 300 mg/kg | ED50 (Mus musculus [33]): 23 mg/kg | ED50 (Mus musculus [34]): 85 mg/kg

c1ccc2c(c1)Cc1ccncc1O2
minimal effective dose (Mus musculus [1]): 100 mg/kg | MAD (Mus musculus [2]): 300 mg/kg

CC(C)c1cc[n+]([O-])cc1Oc1ccccc1
minimal effective dose (Mus musculus [1]): 30 mg/kg | MAD (Mus musculus [2]): 100 mg/kg

Cc1c(Oc2ccccc2)ccc[n+]1[O-]
Activity (Mus musculus [35]): 2 | Activity (Mus musculus [11]): Not toxic | Activity (Mus musculus [13]): Not toxic | Change (Mus musculus [14]): 48% | Change (Mus musculus [15]): 184% | Change (Mus musculus [16]): 25% | minimal effective dose (Mus musculus [1]): 300 mg/kg | MAD (Mus musculus [2]): 300 mg/kg
